Laboratory results from publication PMC10203771 (Saudi Pharmaceutical Journal : SPJ, 2023).
Converted amounts (≈) assume the structure as drawn.

Key:
[1] = system: Staphylococcus aureus; assay: Antibacterial assay; format: cell-based; conditions: Gram-positive
[2] = system: Pseudomonas aeruginosa; assay: Antibacterial assay; format: cell-based; conditions: Gram-negative
[3] = system: Proteus vulgaris; assay: Antibacterial assay; format: cell-based; conditions: Gram-negative
[4] = system: Escherichia coli; assay: Antibacterial assay; format: cell-based; conditions: Gram-negative
[5] = system: Bacillus subtilis; assay: Antibacterial assay; format: cell-based; conditions: Gram-positive
[6] = DPPH free radical scavenging assay; conditions: t = 16 min
Method in brief: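 Radical scavenging was read by absorbance. Percent inhibition = (Abs0 − AbsT)/Abs0 × 100, where Abs0 is the control at t = 0 and AbsT is the sample with DPPH at t = 16 min.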

[7] = system: HEKa cells; assay: Cell viability; format: cell-based; conditions: Homo sapiens, read-out: IC50 (mean ± SD; n = 3)
Method in brief: (§1)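 Cells were grown in medium with 10% FBS and penicillin/streptomycin 100 units/mL, humidified, at 37 °C and 5% CO2; HT-29 and HEKa were in RPMI-1640. About 2000 cells/well were seeded in 96-well plates. Cells were rinsed once with PBS and five times with distilled water.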

[8] = system: HT-29 cells; assay: Cell viability; format: cell-based; conditions: Homo sapiens, HT-29, read-out: IC50 (mean ± SD; n = 3)
Method in brief: as §1

[9] = system: HepG2 cells; assay: Cell viability; format: cell-based; conditions: Homo sapiens, HepG2, read-out: IC50 (mean ± SD; n = 3)
Method in brief: as §1

[10] = system: PC-3 cells; assay: Cell viability; format: cell-based; conditions: Homo sapiens, PC-3, read-out: IC50 (mean ± SD; n = 3)
Method in brief: as §1

[11] = system: HT-29 cells; assay: Cell cycle analysis; format: cell-based, human; conditions: HT-29, 48 h
[12] = system: HepG2 cells; assay: Cell cycle analysis; format: cell-based, human; conditions: HepG2, 48 h
[13] = system: Candida albicans; assay: Antifungal assay; format: cell-based; conditions: C. albicans
Method in brief: (§2)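 Antifungal agar diffusion read as inhibition zone diameter in mm, with amphotericin B as positive control.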

[14] = system: Aspergillus flavus; assay: Antifungal assay; format: cell-based; conditions: A. flavus
Method in brief: as §2

[15] = system: Aspergillus niger; assay: Antifungal assay; format: cell-based; conditions: A. niger
Method in brief: as §2

[16] = system: C. tropicalis; assay: Antifungal assay; format: cell-based, Candida tropicals
Method in brief: as §2

IC50 (DPPH free radical scavenging) [6] [µg/mL] | IC50 [8] [µg/mL] | SMILES | Inhibition zone [1] [mm] | Inhibition zone [2] [mm] | Inhibition zone [3] [mm] | Inhibition zone [4] [mm] | Inhibition zone [5] [mm] | IC50 [7] [µg/mL] | further results
 |  | CC1(C)S[C@@H]2[C@H](NC(=O)[C@H](N)c3ccc(O)cc3)C(=O)N2[C@H]1C(=O)O [Amoxicillin] | 20 ± 1.90 | 39 ± 2.40 | 30 ± 4.00 | 33 ± 2.90 | 23 ± 6.40 |  | 
55.9 (≈ 285 µM) | 8.9 ± 0.97 (≈ 45.4 µM) | CC1(C)C[C@H](O)C[C@@]2(C)OC(=O)C=C12 [Compound 3, loliolide] | 16 ± 1.90 | 09 ± 1.20 | 10 ± 1.50 | 10 ± 1.40 | 15 ± 1.70 | 3.1 ± 0.1 (≈ 15.8 µM) | IC50 [9]: 4.6 ± 0.51 µg/mL (≈ 23.4 µM); IC50 [10]: 11.9 ± 1.31 µg/mL (≈ 60.6 µM)
 | 1.7 ± 0.02 (≈ 3.13 µM) | COc1cccc2c1C(=O)c1c(O)c3c(c(O)c1C2=O)C[C@@](O)(C(=O)CO)C[C@@H]3O[C@H]1C[C@H](N)[C@H](O)[C@H](C)O1 [Doxorubicin] |  |  |  |  |  | 0.7 ± 0.04 (≈ 1.29 µM) | cell cycle arrest phase [11]: arrested in G2 phase; cell cycle arrest phase [12]: arrested in G2 phase
 |  | C[C@@H]1[C@H](O)[C@@H](C)/C=C/C=C/C=C/C=C/C=C/C=C/C=C/[C@H](O[C@@H]2O[C@H](C)[C@@H](O)[C@H](N)[C@@H]2O)C[C@@H]2O[C@](O)(C[C@@H](O)C[C@@H](O)[C@H](O)CC[C@@H](O)C[C@@H](O)CC(=O)O[C@H]1C)C[C@H](O)[C@H]2C(=O)O [amphotericin B] |  |  |  |  |  |  | diameter of inhibition zone [13]: 29 ± 0.90 mm; diameter of inhibition zone [14]: 33 ± 1.11 mm; diameter of inhibition zone [15]: 41 ± 0.70 mm; diameter of inhibition zone [16]: 25 ± 0.87 mm
14.2 (≈ 80.6 µM) |  | O=C1O[C@H]([C@@H](O)CO)C(O)=C1O [vitamin C] |  |  |  |  |  |  | 
